# Measurements collected from several papers.
# Protocols differ between the studies behind these lines.
# Target: Aurora kinase B (AURKB, Homo sapiens, UniProt Q96GD4)
Structure (SMILES),assay,conditions,remaining binding [%]
CC(=O)N1CCC(c2ccc(C(=O)NC3=NCCN3)cc2C(F)(F)F)CC1,"cell-free assay, competition with immobilised ligand",1 µM,100
O=C(c1ccc(Nc2ncc(Cl)c(-c3ccc(Cl)s3)n2)cc1)N1CCC(N2CCCC2)CC1,"binding, competition with immobilised ligand",1 µM,8.3
CNC(=O)[C@@H]1CC[C@@H](n2c(-c3ccc4cnccc4c3)nc3ccc(C(=O)NCc4cccc(C(N)=O)c4)cc32)C1,"binding, competition with immobilised ligand",1 µM,95
O=C(c1ccc(Nc2nccc(-c3cc4ccccc4s3)n2)cc1)N1CCC(N2CCCC2)CC1,"binding, competition with immobilised ligand",1 µM,63
N[C@H]1CCN(c2nccc(-c3cnn4ncccc34)n2)C1,binding,1 µM,77
COc1cnc(Nc2cccc(S(N)(=O)=O)c2)nc1N1CCN(c2ccccc2)CC1,"binding, competition with immobilised ligand",1 µM,89
CN([C@@H]1CCc2c(CC(=O)O)c3cc(S(C)(=O)=O)ccc3n2C1)S(=O)(=O)c1ccc(F)cc1,"cell-free assay, competition with immobilised ligand",1 µM,83
CN(C)c1ncc(F)c(-c2cnn3ncccc23)n1,binding,1 µM,77
C[C@@H](c1ccc(-n2cnc3c(N)ncnc32)cc1)N1CCc2nn(C)c(Cc3ccccc3)c2C1=O,"binding, competition with immobilised ligand",0.1 µM,65
CNC(=O)Nc1ccc2c(c1)CC[C@@]21OC(=O)N(CC(=O)N(Cc2ccc(F)cc2)[C@@H](C)C(F)(F)F)C1=O,"cell-free assay, competition with immobilised ligand",1 µM,86
O=C(Nc1c[nH]nc1C(=O)NC1CCNCC1)c1cc(F)cc(F)c1,"binding, competition with immobilised ligand",1 µM,78
CC1=C(C#N)[C@@H](c2ccc3[nH]nc(C)c3c2)C(C#N)=C(c2ccc(Cl)cc2)N1,"cell-free assay, competition with immobilised ligand",1 µM,82.9
O=C(NCCCN1CCOCC1)c1ccc(Nc2nccc(-c3cc4ccccc4s3)n2)cc1,"binding, competition with immobilised ligand",1 µM,48
CSc1cccnc1N1CCN(Cc2nc3ccccc3[nH]2)CC1,"cell-free assay, competition with immobilised ligand",1 µM,67
c1cncc(-c2cccc(Nc3nccc(NC4CCCCC4)n3)c2)c1,"binding, competition with immobilised ligand",10 µM,23
Nc1ncc2c(n1)-c1c([nH]c3ccc(C#CC4CC4)cc13)CCCC2,"binding, competition with immobilised ligand",1 µM,43
COc1ncc2cc3ccccc3nc2c1C#N,"cell-free assay, competition with immobilised ligand",5 µM,94
CN(c1nccc(-c2cnn3ncccc23)n1)C1CC1,binding,1 µM,100
CCC(=O)N[C@H]1CC[C@@H](C(=O)N(C)c2ccc(-c3nc4ccccc4o3)cc2)C1,"cell-free assay, competition with immobilised ligand",1 µM,83
C[C@@H]1CN(c2ccc3ncc(-c4ccc5[nH]nc(C6CC6)c5c4)n3n2)C[C@H](C)O1,"binding, competition with immobilised ligand",0.5 µM,82
C[C@@H]1CN(c2cc(-c3n[nH]c4ccc(OC5(C)CC5)cc34)ncn2)C[C@H](C)O1,"cell-free assay, competition with immobilised ligand",0.1 µM,73
CN(C)c1nccc(-c2cnc3ncccn23)n1,binding,1 µM,76
